According to PubChem BioAssay:
Active and inactive are the calls of the source.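 How the source made its calls, unless noted: active means viability loss from added drug above about 55%, and viability with drug at most 40%, in both replicates (limit read from the data, passing the limit was not always enough); inconclusive means both conditions met in only one replicate; inactive means neither replicate meets both conditions.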

Assays:
[1] = reduced viability of SK-BR-3 breast cancer cells – cell-based, 24 h, human, pilot screen (AID 572;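 active means viability at or below 10% of carrier control in both of two separate runs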;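 further: compound exposure lasted between 18 and 24 h rather than exactly 24 h; 100% = carrier-treated control wells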); details: SK-BR-3 viability, CellTiter-Glo luminescence, at 10 µM, stronger effect = lower value
[2] = HUVEC growth inhibition – cell-based, human, primary screen (AID 575;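 active means viability at or below 30% in both replicate assays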;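 further: 100% = median of untreated cell wells with 0.1% DMSO on each plate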); details: HUVEC proliferation, CellTiter-Glo luminescence, 72 h; at 10 µM; stronger effect = lower value
How it was run: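 Test system: primary human umbilical vein endothelial cells; medium: endothelial basal medium with 2% FBS plus growth supplements; dosing: 10 µM compound only; times: 72 h treatment at 37 °C; signal: CTG luminescence; read-out: % viability relative to median vehicle-well signal on each plate; control set: vehicle and MePR control wells; plate: 384-well, collagen-coated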

[3] = H69AR cell proliferation blockers – human, duplicate replicates, primary screen (AID 580;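 active means viability at or under a set limit in both replicates, limit being median viability minus 3 SD, cut at about 48% in these data, passing the limit was not always enough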;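 further: 100% = mean luminescence of untreated wells and 0% = no signal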); details: H69AR lung tumor cells viability, ATP luminescence, 72 h; at 10 µM; stronger effect = lower value
[4] = MRP1 drug-resistance reversers in H69AR cells – cell-based, doxorubicin co-treatment, pilot screen (AID 601); details: CellTiter-Glo, 72 h, at 10 µM; for differential viability (reversal): stronger effect = higher value
[5] = yeast transport mutant growth inhibition pilot in 384-well plates, post-Golgi transport modulator project (AID 636; in the data active means inhibition above about 31%); details: absorbance 615 nm, about 18 h, stronger effect = higher value
[6] = growth suppression of yeast trafficking mutant, preliminary HTS, modulators of trafficking downstream of Golgi apparatus project, 1536-format plate, OD 615 nm (AID 637; in the data active means inhibition above about 30%); details: yeast transport mutant growth, absorbance 615 nm, 18 h; stronger effect = higher value
[7] = H69AR cells + 2 uM doxorubicin, measured here: viability with 2 uM doxorubicin, stronger effect = lower value
[8] = H69AR cells, compound alone cytotoxicity

Row | SMILES | viability [1] | viability [2] | viability [3] | differential viability (reversal) ([4]; H69AR cells + 2 uM doxorubicin) | viability [4, 7] [%] | viability [4, 8] [%] | inhibition [5] | inhibition [6]
1 | CCCN1CCN(C(=O)Cn2cccc2C(=O)c2ccccc2)CC1 | 84% (inactive) | 99.9% (inactive) | 100% (inactive) | 17.8% (inactive) | 82.2 | 100 | -2.27% (inactive) | 1.27% (inactive)
2 | O=C(Nc1ccc(F)cc1)N(CCCN1CCOCC1)Cc1cc2cc3c(cc2[nH]c1=O)OCO3 | 85% (inactive) | 105% (inactive) | 90.8% (inactive) | 7.71% (inactive) | 83.1 | 90.8 | -7.97% (inactive) | 2.55% (inactive)
3 | CCn1nc(C(=O)O)c(=O)c2cc3c(cc21)OCO3 | 69% (inactive) | 86.7% (inactive) | 106% (inactive) | 6.56% (inactive) | 99.3 | 106 | -1.17% (inactive) | 1.83% (inactive)
4 | COc1ccc2c3c(c(=O)oc2c1OCC(N)=O)CCCC3 | 117% (inactive) | 117% (inactive) | 97.6% (inactive) | 16.2% (inactive) | 81.3 | 97.6 | -5.48% (inactive) | -2.55% (inactive)
5 | CCOC(=O)c1ccccc1NC1CC(=O)N(c2ccccc2C)C1=O (centres undefined) | 98% (inactive) | 101% (inactive) | 98.4% (inactive) | 8.82% (inactive) | 89.6 | 98.4 | -2.13% (inactive) | -6.73% (inactive)
6 | O=S(=O)(c1ccc2c(c1)OCCO2)N1CCC(n2nnc3cc(F)ccc32)CC1 | 91% (inactive) | 74.8% (inactive) | 84.2% (inactive) | -5.86% (inactive) | 90.1 | 84.2 | -9.04% (inactive) | -1.77% (inactive)
7 | CCN(CC)CCCN1C(=O)C(O)=C(C(C)=O)C1c1cccc(OC)c1 (centres undefined) | 97% (inactive) | 101% (inactive) | 93% (inactive) | 5.69% (inactive) | 87.3 | 93 | -3.51% (inactive) | -2.73% (inactive)
8 | Cc1cccc(C)c1OCC(=O)Nc1cccc(NC(=O)c2ccco2)c1 | 97% (inactive) | 71.2% (inactive) | 84.6% (inactive) | 1.53% (inactive) | 83.1 | 84.6 | -3.29% (inactive) | -0.16% (inactive)
9 | Nc1nc2ccc(OC(F)(F)F)cc2s1 | 88% (inactive) | 76.5% (inactive) | 71.9% (inactive) | -19.7% (inactive) | 91.6 | 71.9 | -0.13% (inactive) | 0.33% (inactive)
10 | COC(=O)CNC(=O)COC(=O)c1cc(Cl)cc(Cl)c1N | 104% (inactive) | 96.6% (inactive) | 92.6% (inactive) | -2.94% (inactive) | 95.5 | 92.6 | 0.82% (inactive) | 45.3% (active)
11 | CC(=O)c1c(C)nn(C(C)CC(=O)O)c1C (centres undefined) | 113% (inactive) | 97.8% (inactive) | 97.5% (inactive) | 8.11% (inactive) | 89.3 | 97.5 | -1.95% (inactive) | -4.75% (inactive)
12 | CC1=NN(c2ccccc2)C(=O)C1 | 96% (inactive) | 74.6% (inactive) | 94.5% (inactive) | -10.1% (inactive) | 105 | 94.5 | 1.95% (inactive) | 0.67% (inactive)
13 | O=C(C1=C(O)C(=O)N(c2ncccn2)C1c1cccc(Cl)c1)c1ccco1 (centres undefined) | 119% (inactive) | 93% (inactive) | 89.2% (inactive) | -3.12% (inactive) | 92.4 | 89.2 | 2.33% (inactive) | 1.29% (inactive)
14 | Cc1ccc(S(=O)(=O)N2CCN(C(=O)c3cc(=O)[nH]c4ccccc34)CC2)c(C)c1 | 66% (inactive) | 82.8% (inactive) | 83.3% (inactive) | 3.45% (inactive) | 79.8 | 83.3 | -9.04% (inactive) | 2.74% (inactive)
15 | CC(=O)[C@H]1CC[C@H]2[C@@H]3CCC4=CC(=O)CC[C@]4(C)[C@H]3[C@H](O)C[C@]12C | 87% (inactive) | 83.6% (inactive) | 100% (inactive) | 3.85% (inactive) | 96.6 | 100 | 2.08% (inactive) | -6.83% (inactive)
16 | Cc1nnc(SCc2cccc(Oc3ccccc3)c2)n1N | 74% (inactive) | 89.3% (inactive) | 99.6% (inactive) | 5.25% (inactive) | 94.4 | 99.6 | -5.89% (inactive) | 6.18% (inactive)
17 | COc1cc2c(C#N)c(N3CCOCC3)nc(N)c2c(N)n1 | 85% (inactive) | 90% (inactive) | 75.2% (inactive) | 8.29% (inactive) | 67 | 75.2 | -0.13% (inactive) | 0.82% (inactive)
18 | Cc1ccc(S(=O)(=O)N2CCN(C(=O)CSc3nc4ccccc4c(=O)[nH]3)CC2)c(C)c1 | 99% (inactive) | 77.4% (inactive) | 85.1% (inactive) | 16.8% (inactive) | 68.2 | 85.1 | -6.53% (inactive) | -3.64% (inactive)
19 | C=C(C)Cn1c(CCCNC(=O)C(C)(C)C)nc2ccccc21 | 104% (inactive) | 92.9% (inactive) | 102% (inactive) | 0.305% (inactive) | 101 | 102 | -3.47% (inactive) | -4% (inactive)
20 | Cc1nc2ccccc2nc1OCC(=O)Nc1cc(C(F)(F)F)ccc1N1CCOCC1 | 72% (inactive) | 93% (inactive) | 96.3% (inactive) | -4.5% (inactive) | 101 | 96.3 | -6.44% (inactive) | 3.64% (inactive)
21 | O=C(NCCN1CCOCC1)c1ccc(CS(=O)(=O)Cc2ccccc2F)o1 | 59% (inactive) | 102% (inactive) | 108% (inactive) | 0.59% (inactive) | 107 | 108 | -3.84% (inactive) | 1.64% (inactive)
22 | Cc1[nH]c(C(=O)N2CCCCC2)c(C)c1C(=O)NC1CCCCC1 | 88% (inactive) | 92.4% (inactive) | 103% (inactive) | 18.4% (inactive) | 84.4 | 103 | 1.43% (inactive) | 0.66% (inactive)
23 | CCC1CCCCN1C(=O)CSc1nnc(-c2ccco2)o1 (centres undefined) | 126% (inactive) | 94.4% (inactive) | 85.7% (inactive) | 3.32% (inactive) | 82.3 | 85.7 | -1.78% (inactive) | -6.45% (inactive)
